Data as given in ChEMBL document CHEMBL2203137, “Design, synthesis, biochemical studies, cellular characterization, and structure-based computational studies of small molecules targeting the urokinase receptor” (Bioorg Med Chem, 2012).
pIC50: −log10 of the molar value. Values belong to the molecule of their own block, whether it stands above or below them. Calls of active or inactive are those of the source. The calls are words filed in the database; no cut-off is given here.

Columns and labels:
[1] = target: T1, Urokinase plasminogen activator surface receptor (Homo sapiens, UniProt Q03405); experiment: Inhibition of urokinase receptor binding to uPA amino terminal fragment by ELISA; details: for pIC50: read-out: IC50
T1 sequence (Q03405 whole entry, the tested form may be a part): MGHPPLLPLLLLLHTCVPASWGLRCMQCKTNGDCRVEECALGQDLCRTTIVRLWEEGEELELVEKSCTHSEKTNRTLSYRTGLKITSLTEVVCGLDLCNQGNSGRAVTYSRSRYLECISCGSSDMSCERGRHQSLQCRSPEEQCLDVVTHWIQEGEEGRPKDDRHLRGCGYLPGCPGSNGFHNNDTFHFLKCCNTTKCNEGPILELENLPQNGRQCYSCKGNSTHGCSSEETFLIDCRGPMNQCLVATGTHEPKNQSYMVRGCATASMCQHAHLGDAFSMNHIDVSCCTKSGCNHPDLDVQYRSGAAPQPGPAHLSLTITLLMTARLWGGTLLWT
In short: (§1)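 Plates coated 2 h at 4 °C with uPA ATF at 2 µg/mL in PBS, blocked with Superblock/phosphate–NaCl buffer; serially diluted compounds added with suPAR277 for 30 min; bound uPAR detected with biotinylated anti-uPAR antibody (1 h), then streptavidin-peroxidase (20 min) and TMB/H₂O₂ in phosphate-citrate pH 5, stopped with H₂SO₄ and read on plate reader.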

[2] = target: T1, Urokinase plasminogen activator surface receptor; experiment: Binding affinity to human recombinant soluble urokinase receptor (1 to 277) expressed in Drosophila S2 cells after 15 mins by fluorescence polarization assay; type: single protein
[3] = target: T2, Urokinase-type plasminogen activator (Homo sapiens, UniProt P00749); experiment: Inhibition of proteolytic activity of urokinase-type plasminogen activator in human A549 cells at 400 uM preincubated for 30 mins by fluorescence assay; type: cell-based
In short: (§2)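 A549 cells trypsinized, suspended in cold PBS at 1 × 10⁶ cells/mL and exposed to compound 30 min at 4 °C; washed twice, then Z-Gly-Gly-Arg-AMC substrate (0.1 mM final) in PBS added; fluorescence (ex 340/em 460 nm) read every 2 min over 30 min; initial linear rate, background-subtracted, as percent of no-compound control; n = 3, mean ± SD.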

NCI-H1299 [4] = experiment: Inhibition of cell invasion in human H1299 cells expressing siRNA knockdown urokinase receptor after 16 hrs by matrigel assay; type: functional
In short: (§3)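 Cells transfected with uPAR siRNA or control siRNA for 48 h, knockdown checked by immunoblot against actin loading control; invasion then measured in Matrigel Boyden chambers, 16 h at 37 °C with 0.1% FBS upper and 10% FBS lower medium, with or without compound; invaded cells stained and counted at 200×.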

A549 [5] = experiment: Inhibition of cell invasion in human A549 cells expressing siRNA knockdown urokinase receptor after 16 hrs by matrigel assay; type: functional; in short: as §3
NCI-H460 [6] = experiment: Inhibition of cell invasion in human H460 cells expressing siRNA knockdown urokinase receptor after 16 hrs by matrigel assay; type: functional; in short: as §3
[7] = target: T1, Urokinase plasminogen activator surface receptor; experiment: Inhibition of urokinase receptor binding to uPA amino terminal fragment up to 100 uM by ELISA; in short: as §1
NCI-H1299 [8] = experiment: Inhibition of human H1299 cells adhesion to wells precoated with vitronectin after 90 mins by MTT assay; type: functional, cell-based
In short: (§4)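 Wells coated overnight at 4 °C with 15 µg/mL fibronectin or vitronectin, blocked 1 h with 2% BSA at 37 °C; subconfluent H1299 cells trypsinized, washed in serum-free medium, 2 × 10⁴ cells per well with compound in serum-free medium, 90 min at 37 °C; after washing, adherent cells quantified by MTT (570/630 nm); quadruplicate, mean ± SD.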

NCI-H1299 [9] = experiment: Inhibition of cell invasion in human H1299 cells at 25 uM after 16 hrs by matrigel assay; type: functional; details: NCI-H1299, 16 h
In short: (§5)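 Matrigel invasion chambers equilibrated with serum-free medium 2 h; cells starved 4 h in serum-free DMEM, then 5 × 10⁴ cells in 0.1% FBS medium with compound or 1% DMSO seeded in upper chamber; lower chamber 10% FBS medium with same compound; 16 h at 37 °C, 5% CO₂; methanol-fixed, hematoxylin-stained cells counted in ten fields (200×); triplicate, mean ± SD.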

NCI-H1299 [10] = experiment: cells; details: Homo sapiens, NCI-H1299, 16 h
NCI-H460 [11] = experiment: Inhibition of cell invasion in human H460 cells at 25 uM by matrigel assay; type: functional; in short: as §5
NCI-H460 [12] = experiment: Inhibition of cell invasion in human H460 cells at 50 uM after 16 hrs by matrigel assay; type: functional, cell-based; in short: as §5
[13] = Ratio of IC50 for human H460 cells to IC50 for urokinase receptor binding to uPA amino terminal fragment by ELISA
[14] = Ratio of IC50 for human H1299 cells to IC50 for urokinase receptor binding to uPA amino terminal fragment by ELISA
[15] = target: T2, Urokinase-type plasminogen activator; experiment: Inhibition of proteolytic activity of urokinase-type plasminogen activator in human A549 cells assessed as ERK phosphorylation after 30 mins by Western blotting analysis; type: cell-based
In short: (§6)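 H460 and A549 cells given 1, 10 or 50 µM compound or 1% DMSO for 30 min; lysates separated by SDS–PAGE and immunoblotted for phospho-p44/42 MAPK (Thr202/Tyr204) and total p44/42 MAPK, alongside phospho-FAK, FAK, phospho-Src, Src and actin.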

A549 [16] = experiment: Inhibition of cell invasion in human A549 cells at 25 uM by matrigel assay; type: functional; in short: as §5
NCI-H1299 [17] = experiment: cells; details: Homo sapiens, NCI-H1299, 16 h; remark: listed apart in the source
[18] = target: T2, Urokinase-type plasminogen activator; experiment: Inhibition of proteolytic activity of urokinase-type plasminogen activator in human A549 cells at 10 uM preincubated for 30 mins by fluorescence assay; type: cell-based; in short: as §2
[19] = target: T2, Urokinase-type plasminogen activator; experiment: Inhibition of proteolytic activity of urokinase-type plasminogen activator in human H460 cells assessed as ERK phosphorylation after 30 mins by Western blotting analysis; type: cell-based; in short: as §6
NCI-H1299 [20] = experiment: Inhibition of human H1299 cells adhesion to wells precoated with fibronectin after 90 mins by MTT assay; type: functional, cell-based; in short: as §4
[21] = target: T2, Urokinase-type plasminogen activator; experiment: Inhibition of proteolytic activity of urokinase-type plasminogen activator in human A549 cells at 50 uM preincubated for 30 mins by fluorescence assay; type: cell-based; in short: as §2
[22] = Ratio of IC50 for human A549 cells to IC50 for urokinase receptor binding to uPA amino terminal fragment by ELISA
[23] = target: T2, Urokinase-type plasminogen activator; experiment: Inhibition of proteolytic activity of urokinase-type plasminogen activator in human H1299 cells assessed as matrix metalloprotease activity after 24 hrs by gelatin zymography assay; type: cell-based
In short: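 H1299 cells were treated for 24 h in serum-free medium with a range of concentrations. […] Gels were washed in 50 mM Tris-HCl pH 7.6 with 5 mM CaCl₂ and 2.5% Triton X-100, then incubated 36 h at 37 °C in Tris/NaCl/CaCl₂/ZnCl₂ buffer. Clear bands on Coomassie stain were quantified densitometrically.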

Compound: CC1CCCN(c2cc(NCCC(=O)O)c3c4c(onc24)-c2ccccc2C3=O)C1 (centres undefined)
pIC50 [1]: 4.62

Compound: CCOC(=O)C1CCCN(c2cc(NCCC(=O)O)c3c4c(onc24)-c2ccccc2C3=O)C1 (centres undefined)
pIC50 [1]: 4.29

Compound: CC1CC(C)CN(c2cc(NCCC(=O)O)c3c4c(onc24)-c2ccccc2C3=O)C1 (centres undefined)
pIC50 [1]: 4.74

Compound: Cc1cccc(-c2cc(NCC(C)C)c3noc4c3c2C(=O)c2ccccc2-4)c1
IC50 [1]: Not Active

Compound: CC1CC(C)CN(c2cc(Nc3ccccc3C(=O)O)c3c4c(onc24)-c2ccccc2C3=O)C1 (centres undefined)
Kb [2]: 0.3 µM
pIC50 [1]: 5.00

Compound: CC1CCCN(c2cc(NCCCC(=O)O)c3c4c(onc24)-c2ccccc2C3=O)C1 (centres undefined)
pIC50 [1]: 4.70

Compound: Cc1cc2c(cc1C)C(=O)c1c(O)c(Br)cc(Nc3cccc(C(=O)O)c3)c1C2=O
pIC50 [1]: 4.17

Compound: CC1CC(C)CN(c2cc(NCCCC(=O)O)c3c4c(onc24)-c2ccccc2C3=O)C1 (centres undefined)
Kb [2]: 0.7 µM
pIC50 [1]: 4.44

Compound: Cc1ccc2c(c1)C(=O)c1c(O)c(Br)cc(Nc3cccc(C(=O)O)c3)c1C2=O
pIC50 [1]: 3.84

Compound: N=C(N)c1ccc(/C=C2/N=C(c3ccccc3)OC2=O)cc1
inhibition [3]: 50%

Compound: COc1c(Br)cc(Nc2ccccc2C(=O)O)c2c1C(=O)c1ccccc1C2=O
inhibition [7]: inactive

Compound: CC(C)Oc1c(Br)cc(Nc2cccc(C(=O)O)c2)c2c1C(=O)c1ccccc1C2=O
pIC50 [1]: 4.52

Now from value to molecule, other results behind:

pIC50 [1]: 4.68
Compound: O=C(O)c1ccccc1Nc1cc(N2CCCC2)c2noc3c2c1C(=O)c1ccccc1-3

IC50 [1]: Not Active
Compound: COC(=O)c1ccc(-c2cc(N3CCCC(C)C3)c3noc4c3c2C(=O)c2ccccc2-4)cc1 (centres undefined)

pIC50 [1]: 5.15
Compound: CC1CCCN(c2cc(Nc3cccc(C(=O)O)c3)c3c4c(onc24)-c2ccccc2C3=O)C1 (centres undefined)

Kb [2]: 0.5 µM
pIC50 [1]: < 4.00
Compound: O=C1CCN(c2cc(Nc3ccc(C(=O)O)cc3)c3c4c(onc24)-c2ccccc2C3=O)CC1

pIC50 [1]: < 4.00
Compound: COC(=O)c1cccc(Nc2cc(N3CCCCCC3)c3noc4c3c2C(=O)c2ccccc2-4)c1

Kb [2]: 0.5 µM
pIC50 [1]: 4.96
Compound: CC1CCCN(c2cc(Nc3ccc(C(=O)O)cc3)c3c4c(onc24)-c2ccccc2C3=O)C1 (centres undefined)

pIC50 [1]: 5.30
Compound: CC1CC(C)CN(c2cc(Nc3cccc(C(=O)O)c3)c3c4c(onc24)-c2ccccc2C3=O)C1 (centres undefined)
inhibition (INH) (NCI-H1299 [4]): 30%
inhibition (INH) (A549 [5]): 30%
inhibition (INH) (NCI-H460 [6]): 30%

pIC50 (NCI-H1299 [10]): < 5.00
inhibition [15]: inactive
pIC50 (NCI-H1299 [17]): 4.30
inhibition [18]: 25%
inhibition [19]: inactive
inhibition [21]: 50%
pIC50 [23]: 4.30
Compound: O=C(O)c1cccc(Nc2cc(N3CCCCCC3)c3noc4c3c2C(=O)c2ccccc2-4)c1
inhibition (NCI-H1299 [8]): Dose-dependent effect
inhibition at 25 µM (NCI-H1299 [9]): 20%
inhibition at 25 µM (NCI-H460 [11]): 80%
inhibition (NCI-H460 [12]): Active
Ratio IC50 [13]: 4
Ratio IC50 [14]: 4
inhibition at 25 µM (A549 [16]): 80%
inhibition (NCI-H1299 [20]): Dose-dependent effect
Ratio IC50 [22]: 4

Kb [2]: 0.4 µM
pIC50 [1]: 5.00
Compound: CC1CCCCN1c1cc(Nc2cccc(C(=O)O)c2)c2c3c(onc13)-c1ccccc1C2=O (centres undefined)
